Assay results reported in ChEMBL document CHEMBL5113552, “(-)-Epigallocatechin Gallate is a Noncompetitive Inhibitor of NAD Kinase” (ACS Med Chem Lett, 2022).
The source made the active and inactive calls. The calls are words filed in the database; no cut-off is given here.

What was measured:
[1] = molecular target: T1, NAD kinase (Homo sapiens, UniProt O95544); test: Inhibition of NADK (unknown origin) by HPLC analysis
T1 sequence (O95544 whole entry): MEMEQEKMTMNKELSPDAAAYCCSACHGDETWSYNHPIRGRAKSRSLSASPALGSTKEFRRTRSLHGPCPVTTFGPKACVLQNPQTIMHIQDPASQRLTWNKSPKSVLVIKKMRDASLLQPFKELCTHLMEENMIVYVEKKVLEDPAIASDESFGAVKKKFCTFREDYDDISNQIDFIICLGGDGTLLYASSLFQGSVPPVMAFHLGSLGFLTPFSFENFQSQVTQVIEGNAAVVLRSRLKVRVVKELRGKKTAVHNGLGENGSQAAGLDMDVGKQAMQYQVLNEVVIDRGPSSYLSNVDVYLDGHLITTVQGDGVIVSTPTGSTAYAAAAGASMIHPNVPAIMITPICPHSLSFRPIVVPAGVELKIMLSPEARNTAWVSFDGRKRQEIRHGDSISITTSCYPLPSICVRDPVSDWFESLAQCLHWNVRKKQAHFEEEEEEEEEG

[2] = molecular target: T1, NAD kinase; test: Inhibition of human NADK by HPLC analysis
[3] = molecular target: T1, NAD kinase; test: Inhibition of NADK delta 95 kinase domain (unknown origin) at 80 uM measured after 30 mins by […]
[4] = tested on: PC-9; test: Cytotoxicity against human PC-9 cells harboring wild type KRAS assessed as inhibition of cell growth at 60 uM measured on day 4; assay type: functional, cell-based
Procedure, shortened: (§1)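 Lung cancer cell lines (PC-9 KRAS WT, A549 KRAS G12S, H358 and H23 KRAS G12C) exposed to a range of concentrations. Growth curves were built by following cell number over days (day 4 is cited) against a DMSO control. n = 3 replicates; significance was judged at P < 0.05, 0.01 and 0.001.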

[5] = molecular target: T2, NAD kinase (Homo sapiens) (UniProt O95544); test: Binding affinity to human NADK (410 to 418 residues) assessed as decrease in deuterium incorporation at 80 uM measured after 30 mins by HDX-MS analysis; design: scale not given: the % may be the effect or the level left
T2 sequence (whole entry): T1 sequence (O95544 whole entry)

[6] = molecular target: T1, NAD kinase; test: Binding affinity to N-terminal full length NADK (unknown origin) expressed in Escherichia coli BL21(DE3) cells assessed as dissociation constant by surface plasmon resonance assay
[7] = tested on: A549; test: Cytotoxicity against human A549 cells harboring KRAS […] mutant assessed as inhibition of cell growth at 30 uM; assay type: functional, cell-based
[8] = tested on: NCI-H358; test: Cytotoxicity against human H358 cells harboring KRAS G12C mutant assessed as inhibition of cell growth at 30 uM; assay type: functional; procedure, shortened: as §1
[9] = molecular target: T2, NAD kinase (Homo sapiens); test: Binding affinity to human NADK (155 to 164 residues) assessed as decrease in deuterium incorporation at 80 uM measured after 30 mins by HDX-MS analysis; design: scale not given: the % may be the effect or the level left
[10] = tested on: NCI-H23; test: Cytotoxicity against human H23 cells harboring KRAS G12C mutant assessed as inhibition of cell growth at 30 uM; assay type: functional; procedure, shortened: as §1
[11] = tested on: A549; test: Cytotoxicity against human A549 cells harboring KRAS G12S mutant assessed as inhibition of cell growth at 50 uM
[12] = molecular target: T1, NAD kinase; test: Non-competitive inhibition of N-terminal full length NADK (unknown origin) expressed in Escherichia coli BL21(DE3) cells by enzymatic activity assay
[13] = molecular target: T2, NAD kinase (Homo sapiens); test: Binding affinity to human NADK (345 to 365 residues) assessed as decrease in deuterium incorporation at 80 uM measured after 30 mins by HDX-MS analysis; design: scale not given: the % may be the effect or the level left
[14] = tested on: RL; test: Cytotoxicity against human RL cells assessed as inhibition of cell growth; assay type: functional, cell-based
[15] = tested on: CCRF-CEM; test: Cytotoxicity against human CCRF-CEM cells assessed as inhibition of cell growth; assay type: functional, cell-based
[16] = tested on: MOLT-4; test: Cytotoxicity against human MOLT-4 cells assessed as inhibition of cell growth; assay type: functional, cell-based
[17] = Cytotoxicity against human C85 cells assessed as inhibition of cell growth; assay type: functional, cell-based; conditions: CCCL-1

Oc1cc(O)c2c(c1)O[C@H](c1cc(O)c(O)c(O)c1)[C@H](O)C2 [EPIGALLOCATECHIN]
IC50 [1]: > 100 µM

Nc1ncnc2c1ncn2[C@@H]1O[C@H](CSSC[C@H]2O[C@@H](n3c(Br)nc4c(N)ncnc43)[C@H](O)[C@@H]2O)[C@@H](O)[C@H]1O
Ki [2]: 6 µM

Nc1ncnc2c1ncn2[C@@H]1O[C@H](CSSC[C@H]2O[C@@H](n3cnc4c(N)ncnc43)[C@H](O)[C@@H]2O)[C@@H](O)[C@H]1O
Ki [2]: 45 µM

O=C(O[C@@H]1Cc2c(O)cc(O)cc2O[C@@H]1c1cc(O)c(O)c(O)c1)c1cc(O)c(O)c(O)c1 [EPIGALOCATECHIN GALLATE]
IC50 [3]: 0.96 µM | Activity [4]: Active | Activity [5]: 21.8% | Kd [6]: 1.78 µM | Activity [7]: Active | inhibition at 30 µM [8]: 100% | Activity [9]: 12.9% | inhibition at 30 µM [10]: 100% | inhibition at 50 µM [11]: 100% | Ki [12]: 3.28 µM | Activity [13]: 21.1%

NC(=S)c1cccnc1
IC50 [14]: 10 µM | IC50 [15]: 10 µM | IC50 [16]: 10 µM | IC50 [17]: 10 µM

Oc1cc(O)c2c(c1)O[C@@H](c1cc(O)c(O)c(O)c1)[C@H](O)C2 [(-)-GALLOCATECHIN]
IC50 [1]: > 100 µM

Nc1ncnc2c1nc(Br)n2[C@@H]1O[C@H](CSSC[C@H]2O[C@@H](n3c(Br)nc4c(N)ncnc43)[C@H](O)[C@@H]2O)[C@@H](O)[C@H]1O
Ki [2]: 6 µM
